Format in all cases: functional
Test [1] concerns Mycobacterium tuberculosis. Briefly: Antimicrobial activity against Mycobacterium tuberculosis embA V280M gene after 48 hrs by agar proportion method.
Test [2] concerns Mycobacterium tuberculosis. Briefly: Antimicrobial activity against Mycobacterium tuberculosis harboring Mycobacterium smegmatis embB gene after 48 hrs by agar proportion method.
Test [3] deals with Mycobacterium tuberculosis. Briefly: Antimicrobial activity against Mycobacterium tuberculosis harboring Mycobacterium smegmatis embB M292L mutant gene after 48 hrs by agar proportion method.
Test [4] deals with Mycobacterium tuberculosis. Briefly: Antimicrobial activity against Mycobacterium tuberculosis harboring Mycobacterium smegmatis embB M292I mutant gene after 48 hrs by agar proportion method.
Test [5] concerns Mycobacterium tuberculosis. Briefly: Antimicrobial activity against Mycobacterium tuberculosis harboring Mycobacterium smegmatis embB M292V mutant gene after 48 hrs by agar proportion method.
In test [6] the test system is Mycobacterium tuberculosis. Briefly: Antimicrobial activity against Mycobacterium tuberculosis expressing EmbC M300L mutant gene after 48 hrs. In short, it runs like this:
(§1)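 Spot test: 20 µl exponential-phase culture spotted on 7H10 agar plus 10% OADC with EMB 0 to 128 µg/ml. Incubated at 37°C for 10 to 30 days, and growth scored against the drug-free lawn. MIC taken as the highest EMB concentration allowing growth.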

The subject of test [7] is Mycobacterium tuberculosis. Briefly: Antimicrobial activity against Mycobacterium tuberculosis expressing EmbC M300L mutant gene after 48 hrs by agar proportion method.
In test [8] the test system is Mycobacterium tuberculosis. Briefly: Antimicrobial activity against Mycobacterium tuberculosis expressing EmbC M300I mutant gene after 48 hrs. An outline of the steps: as §1
In test [9] the test system is Mycobacterium tuberculosis. Briefly: Antimicrobial activity against Mycobacterium tuberculosis expressing EmbC M300I mutant gene after 48 hrs by agar proportion method.
In test [10] the test system is Mycobacterium tuberculosis. Briefly: Antimicrobial activity against Mycobacterium tuberculosis expressing EmbC M300V mutant gene after 48 hrs. An outline of the steps: as §1
Test [11] deals with Mycobacterium tuberculosis. Briefly: Antimicrobial activity against Mycobacterium tuberculosis expressing EmbC M300V mutant gene after 48 hrs by agar proportion method.
The subject of test [12] is Mycobacterium tuberculosis. Briefly: Antimicrobial activity against Mycobacterium tuberculosis expressing EmbC T270I mutant gene after 48 hrs. In short, it runs like this: as §1
Test [13] has as its system Mycobacterium tuberculosis. Briefly: Antimicrobial activity against Mycobacterium tuberculosis expressing EmbC T270I mutant gene after 48 hrs by agar proportion method.
The subject of test [14] is Mycobacterium tuberculosis. Briefly: Antimicrobial activity against Mycobacterium tuberculosis expressing EmbC D249G mutant gene after 48 hrs. An outline of the steps:
as §1

The subject of test [15] is Mycobacterium tuberculosis. Briefly: Antimicrobial activity against Mycobacterium tuberculosis expressing EmbC D249G mutant gene after 48 hrs by agar proportion method. An outline of the steps: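 Agar proportion method: 10^4 CFU plated on 7H10-OADC with EMB or drug-free, and colonies counted after 4 weeks. MIC99 is the lowest concentration at which <1% of cells formed colonies.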

Test [16] has as its system Mycobacterium tuberculosis. Briefly: Ratio of MIC for Mycobacterium tuberculosis expressing wild type EmbC gene to MIC for Mycobacterium tuberculosis expressing EmbC D249G mutant gene.

≈ marks a conversion by molar mass, not a printed value.

With `CC[C@@H](CO)NCCN[C@@H](CC)CO` [ETHAMBUTOL], the minimum inhibitory concentration (MIC) came out at 4 µg/mL (≈ 19.6 µM) in test [1]; 8 µg/mL (≈ 39.2 µM) in test [2]; 8 µg/mL (≈ 39.2 µM) in test [3]; 3 µg/mL (≈ 14.7 µM) in [4]; 3 µg/mL (≈ 14.7 µM) in [5]; 0.5 µg/mL (≈ 2.45 µM) in test [6]. In addition, the minimal inhibitory concentration (MIC) in [8] is below 3 µg/mL; in [10] it was 0.5 µg/mL (≈ 2.45 µM); in [12], 4 µg/mL (≈ 19.6 µM); in test [14] it was 0.5 µg/mL (≈ 2.45 µM). Besides, the MIC90 was 0.5 µg/mL (≈ 2.45 µM) in test [7]; 1 µg/mL (≈ 4.89 µM) in [9]; below 0.5 µg/mL in [11]; 1 µg/mL (≈ 4.89 µM) in [13]; below 0.5 µg/mL in [15]. The Ratio in test [16] amounted to 6.

As a reminder, the MIC is the lowest concentration found to suppress growth. High values mean weaker potency, low ones greater potency. As a reminder, the MIC90 is an inhibitory concentration at the 90% level, which refers to growth in some studies and to a panel of isolates in others. A lower MIC90 goes with greater potency.

Values taken from ChEMBL document CHEMBL1649213, “The arabinosyltransferase EmbC is inhibited by ethambutol in Mycobacterium tuberculosis” (2009).
